Data: ChEMBL document CHEMBL3232897, “Synthesis, antiproliferative and antibacterial activity of new amides of salinomycin” (Bioorg Med Chem Lett, 2014)
In brackets after ≈: the same amount, converted by molar mass.

What was measured:
[1] = tested on: Staphylococcus epidermidis; assay: Antibacterial activity against methicillin-resistant Staphylococcus epidermidis 470/11; assay type: functional
Procedure, shortened: (§1)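 In vitro antibacterial test on Staphylococcus strains, including MRSE clinical isolates. Read-outs were growth inhibition zone (mm) and MIC (µg/ml). Ciprofloxacin was the reference antibiotic.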

[2] = tested on: Staphylococcus epidermidis; assay: Antibacterial activity against Staphylococcus epidermidis ATCC 12228; assay type: functional; procedure, shortened: as §1
[3] = tested on: Staphylococcus epidermidis; assay: Antibacterial activity against methicillin-resistant Staphylococcus epidermidis 460/11; assay type: functional; procedure, shortened: as §1
[4] = tested on: Staphylococcus epidermidis; assay: Antibacterial activity against methicillin-resistant Staphylococcus epidermidis 488/11; assay type: functional; procedure, shortened: as §1
[5] = tested on: Staphylococcus epidermidis; assay: Antibacterial activity against methicillin-resistant Staphylococcus epidermidis 466/11; assay type: functional; procedure, shortened: as §1
[6] = tested on: Staphylococcus epidermidis; assay: Antibacterial activity against Staphylococcus epidermidis ATCC 35984; assay type: functional; procedure, shortened: as §1
Staphylococcus aureus [7] = assay: Antibacterial activity against Staphylococcus aureus ATCC 6538; assay type: functional
[8] = tested on: Staphylococcus epidermidis; assay: Antibacterial activity against methicillin-resistant Staphylococcus epidermidis 469/11; assay type: functional; procedure, shortened: as §1
[9] = tested on: Staphylococcus epidermidis; assay: Antibacterial activity against methicillin-resistant Staphylococcus epidermidis 489/11; assay type: functional; procedure, shortened: as §1
[10] = tested on: Staphylococcus epidermidis; assay: Antibacterial activity against methicillin-resistant Staphylococcus epidermidis 459/11; assay type: functional; procedure, shortened: as §1
[11] = tested on: Staphylococcus epidermidis; assay: Antibacterial activity against methicillin-resistant Staphylococcus epidermidis 461/11; assay type: functional; procedure, shortened: as §1
Staphylococcus aureus [12] = assay: Antibacterial activity against Staphylococcus aureus ATCC 29213; assay type: functional
[13] = tested on: Staphylococcus epidermidis; assay: Antibacterial activity against methicillin-resistant Staphylococcus epidermidis 468/11; assay type: functional; procedure, shortened: as §1
Staphylococcus aureus [14] = assay: Antibacterial activity against Staphylococcus aureus NCTC 4163; assay type: functional
[15] = tested on: Staphylococcus epidermidis; assay: Antibacterial activity against methicillin-resistant Staphylococcus epidermidis 467/11; assay type: functional; procedure, shortened: as §1
[16] = Selectivity index, ratio of IC50 for mouse BALB/3T3 cells to IC50 for human LoVo/DX cells; assay type: functional
Procedure, shortened: (§2)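 Selectivity index is the IC50 in normal murine embryonic fibroblasts (BALB/3T3) divided by the IC50 in the respective cancer line (HL-60, HL-60/vinc, LoVo or LoVo/DX). Each IC50 is the concentration giving 50% growth inhibition. SI >1.0 is taken as favourable.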

LoVo [17] = assay: Resistance index, ratio of IC50 for human LoVo/DX cells to IC50 for human LoVo cells; assay type: functional
Procedure, shortened: (§3)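 Index of resistance is the IC50 in the resistant subline (HL-60/vinc or LoVo/DX) divided by the IC50 in its parental line (HL-60 or LoVo). Each IC50 is the concentration giving 50% growth inhibition. Bands are 0–2 sensitive, 2–10 moderate, above 10 strongly resistant.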

BALB/3T3 = assay: Antiproliferative activity mouse BALB/3T3 cells; assay type: cell-based
Procedure, shortened: (§4)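 IC50 is the concentration giving 50% growth inhibition, reported as mean with SD. HL-60/vinc and LoVo/DX are drug-resistant (MDR) sublines of HL-60 and LoVo. BALB/3T3 is a normal murine embryonic fibroblast line.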

LoVo [18] = assay: Antiproliferative activity against human LoVo cells; assay type: functional, cell-based; procedure, shortened: as §4
[19] = Selectivity index, ratio of IC50 for mouse BALB/3T3 cells to IC50 for human HL60/Vinc cells; assay type: functional; procedure, shortened: as §2
HL-60 [20] = assay: Resistance index, ratio of IC50 for human HL60/Vinc cells to IC50 for human HL60 cells; assay type: functional; procedure, shortened: as §3
[21] = Antiproliferative activity against human HL60/Vinc cells; assay type: functional, cell-based; procedure, shortened: as §4
HL-60 [22] = assay: Selectivity index, ratio of IC50 for mouse BALB/3T3 cells to IC50 for human HL60 cells; assay type: functional; procedure, shortened: as §2
HL-60 [23] = assay: Antiproliferative activity against human HL60 cells; assay type: functional, cell-based; procedure, shortened: as §4
LoVo [24] = assay: Selectivity index, ratio of IC50 for mouse BALB/3T3 cells to IC50 for human LoVo cells; assay type: functional; procedure, shortened: as §2
[25] = Antiproliferative activity against human LoVo/DX cells; assay type: functional, cell-based; procedure, shortened: as §4

## O=C(O)c1cn(C2CC2)c2cc(N3CCNCC3)c(F)cc2c1=O [CIPROFLOXACIN]
[1]
  MIC: 0.125 µg/mL (≈ 0.377 µM)
[2]
  MIC: 0.25 µg/mL (≈ 0.754 µM)
[3]
  MIC: 0.125 µg/mL (≈ 0.377 µM)
[4]
  MIC: 16 µg/mL (≈ 48.3 µM)
[5]
  MIC: 2 µg/mL (≈ 6.04 µM)
[6]
  MIC: 0.125 µg/mL (≈ 0.377 µM)
Staphylococcus aureus [7]
  MIC: 0.25 µg/mL (≈ 0.754 µM)
[8]
  MIC: 8 µg/mL (≈ 24.1 µM)
[9]
  MIC: 0.25 µg/mL (≈ 0.754 µM)
[10]
  MIC: 16 µg/mL (≈ 48.3 µM)
[11]
  MIC: 0.25 µg/mL (≈ 0.754 µM)
Staphylococcus aureus [12]
  MIC: 0.5 µg/mL (≈ 1.51 µM)
[13]
  MIC: 16 µg/mL (≈ 48.3 µM)
Staphylococcus aureus [14]
  MIC: 0.25 µg/mL (≈ 0.754 µM)
[15]
  MIC: 16 µg/mL (≈ 48.3 µM)

## CC[C@@H](C(=O)[C@@H](C)[C@@H](O)[C@H](C)[C@@H]1O[C@@H]([C@@H](CC)C(=O)NCCCCNC(=O)[C@H](CC)[C@H]2CC[C@H](C)[C@H]([C@@H](C)[C@H](O)[C@H](C)C(=O)[C@H](CC)[C@H]3O[C@]4(C=C[C@@H](O)[C@]5(CC[C@@](C)([C@H]6CC[C@](O)(CC)[C@H](C)O6)O5)O4)[C@H](C)C[C@@H]3C)O2)CC[C@@H]1C)[C@H]1O[C@]2(C=C[C@@H](O)[C@]3(CC[C@@](C)([C@H]4CC[C@](O)(CC)[C@H](C)O4)O3)O2)[C@H](C)C[C@@H]1C
[16]
  Ratio IC50: 5.13
LoVo [17]
  Ratio IC50: 0.36
BALB/3T3
  IC50: 19.8 µM
LoVo [18]
  IC50: 10.7 µM
[19]
  Ratio IC50: 1.47
HL-60 [20]
  Ratio IC50: 4.95
[21]
  IC50: 13.5 µM
HL-60 [22]
  Ratio IC50: 7.28
HL-60 [23]
  IC50: 2.7 µM
LoVo [24]
  Ratio IC50: 1.85
[25]
  IC50: 3.9 µM

## CC[C@@H](C(=O)[C@@H](C)[C@@H](O)[C@H](C)[C@@H]1O[C@@H]([C@@H](CC)C(=O)NCC2COCCOCCOCCOCCO2)CC[C@@H]1C)[C@H]1O[C@]2(C=C[C@@H](O)[C@]3(CC[C@@](C)([C@H]4CC[C@](O)(CC)[C@H](C)O4)O3)O2)[C@H](C)C[C@@H]1C (stereo not given in full)
[16]
  Ratio IC50: 3.69
LoVo [17]
  Ratio IC50: 0.35
BALB/3T3
  IC50: 31.3 µM
LoVo [18]
  IC50: 24.1 µM
[19]
  Ratio IC50: 1.16
HL-60 [20]
  Ratio IC50: 1.16
[21]
  IC50: 27 µM
HL-60 [22]
  Ratio IC50: 1.35
HL-60 [23]
  IC50: 23.2 µM
LoVo [24]
  Ratio IC50: 1.3
[25]
  IC50: 8.5 µM

## C#CCNC(=O)[C@H](CC)[C@H]1CC[C@H](C)[C@H]([C@@H](C)[C@H](O)[C@H](C)C(=O)[C@H](CC)[C@H]2O[C@]3(C=C[C@@H](O)[C@]4(CC[C@@](C)([C@H]5CC[C@](O)(CC)[C@H](C)O5)O4)O3)[C@H](C)C[C@@H]2C)O1
[16]
  Ratio IC50: 9.6
LoVo [17]
  Ratio IC50: 0.56
BALB/3T3
  IC50: 37.1 µM
LoVo [18]
  IC50: 6.9 µM
[19]
  Ratio IC50: 3.29
HL-60 [20]
  Ratio IC50: 1.97
[21]
  IC50: 11.3 µM
HL-60 [22]
  Ratio IC50: 6.47
HL-60 [23]
  IC50: 5.7 µM
LoVo [24]
  Ratio IC50: 5.4
[25]
  IC50: 3.9 µM

## CC[C@@H](C(=O)[C@@H](C)[C@@H](O)[C@H](C)[C@@H]1O[C@@H]([C@@H](CC)C(=O)NCCc2c[nH]cn2)CC[C@@H]1C)[C@H]1O[C@]2(C=C[C@@H](O)[C@]3(CC[C@@](C)([C@H]4CC[C@](O)(CC)[C@H](C)O4)O3)O2)[C@H](C)C[C@@H]1C
[16]
  Ratio IC50: 0.99
LoVo [17]
  Ratio IC50: 1.07
BALB/3T3
  IC50: 34.5 µM
LoVo [18]
  IC50: 32.5 µM
[19]
  Ratio IC50: 1.04
HL-60 [20]
  Ratio IC50: 7.46
[21]
  IC50: 33.1 µM
HL-60 [22]
  Ratio IC50: 7.79
HL-60 [23]
  IC50: 4.4 µM
LoVo [24]
  Ratio IC50: 1.06
[25]
  IC50: 34.8 µM

## CC[C@@H](C(=O)[C@@H](C)[C@@H](O)[C@H](C)[C@@H]1O[C@@H]([C@@H](CC)C(=O)NCCc2ccc(F)cc2)CC[C@@H]1C)[C@H]1O[C@]2(C=C[C@@H](O)[C@]3(CC[C@@](C)([C@H]4CC[C@](O)(CC)[C@H](C)O4)O3)O2)[C@H](C)C[C@@H]1C
[16]
  Ratio IC50: 19.57
LoVo [17]
  Ratio IC50: 0.57
BALB/3T3
  IC50: 45.8 µM
LoVo [18]
  IC50: 4.1 µM
[19]
  Ratio IC50: 6.8
HL-60 [20]
  Ratio IC50: 2.98
[21]
  IC50: 6.7 µM
HL-60 [22]
  Ratio IC50: 20.27
HL-60 [23]
  IC50: 2.3 µM
LoVo [24]
  Ratio IC50: 11.2
[25]
  IC50: 2.3 µM
